The values below come from ChEMBL document CHEMBL4011648, “Adamantyl Antiestrogens with Novel Side Chains Reveal a Spectrum of Activities in Suppressing Estrogen Receptor Mediated Activities in Breast Cancer Cells” (J Med Chem, 2017).

Calls of active or inactive are those of the source. The rule behind the calls is not given here.

For assay [1], the system named is MCF7. The assay can be described thus: Antiproliferative activity against ER-positive human MCF7 cells at 3 uM after 6 days by WST-1 assay. The assay is classed as functional. The essentials:
(§1)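 MCF-7 cells (ATCC), 6-day compound exposure; viability by WST-1 absorbance at 450 nm, expressed relative to vehicle-treated controls. Run in triplicate; 3 μM single-concentration screen values are averages of two to three independent experiments. Dose-response curves give IC50.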
In general terms: Formazan colour is commonly taken as a measure of viable cells.

For assay [2], the target named is T1, Estrogen receptor (Homo sapiens) (UniProt P03372).
T1 sequence (whole entry): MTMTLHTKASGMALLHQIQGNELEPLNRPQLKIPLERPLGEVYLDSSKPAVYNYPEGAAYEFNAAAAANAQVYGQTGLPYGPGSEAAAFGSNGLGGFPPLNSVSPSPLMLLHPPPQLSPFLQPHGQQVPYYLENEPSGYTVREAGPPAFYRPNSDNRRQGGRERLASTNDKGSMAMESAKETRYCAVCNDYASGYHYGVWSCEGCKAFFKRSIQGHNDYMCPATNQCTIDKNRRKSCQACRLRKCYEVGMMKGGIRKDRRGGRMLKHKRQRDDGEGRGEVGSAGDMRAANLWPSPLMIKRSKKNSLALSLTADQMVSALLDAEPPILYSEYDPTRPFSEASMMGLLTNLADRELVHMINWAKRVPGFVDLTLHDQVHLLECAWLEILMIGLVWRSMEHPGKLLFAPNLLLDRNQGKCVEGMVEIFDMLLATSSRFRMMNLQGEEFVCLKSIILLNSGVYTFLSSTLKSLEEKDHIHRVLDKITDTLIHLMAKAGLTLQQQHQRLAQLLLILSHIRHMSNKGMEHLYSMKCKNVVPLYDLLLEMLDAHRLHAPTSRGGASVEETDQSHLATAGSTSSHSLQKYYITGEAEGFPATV
The assay can be described thus: Downregulation of ER-alpha levels in ER-positive human MCF-7 cells at 3 uM after 24 hrs by in-cell Western assay.

In a further assay the test system is MDA-MB-231. The assay is described as follows: Antiproliferative activity against ERalpha-negative human MDA-MB-231 cells at 3 uM after 6 days by WST-1 assay. The assay is classed as functional, cell-based. The essentials: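 ERα-negative MDA-MB-231 breast cancer cells screened for proliferation with compound at 3 μM; WST-1 read-out at 450 nm after 6 days, relative to vehicle.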

Assay [3] addresses T1, Estrogen receptor (Homo sapiens). The assay can be described thus: Displacement of [3H]estradiol from full-length human ERalpha receptor by scintillation counting relative to estradiol. In general terms: In a radioligand displacement assay an active substance lowers the binding of a labelled ligand.
Assay [4] concerns the target T2, Estrogen receptor (Homo sapiens, UniProt P03372).
T2 sequence (P03372 whole entry): T1 sequence (whole entry)
The assay can be described thus: Displacement of [3H]estradiol from full-length human ERalpha receptor by scintillation counting.

Assay [5] deals with MCF7. The assay can be described thus: Antiproliferative activity against ER-positive human MCF7 cells after 6 days by WST-1 assay. Type of assay: functional, cell-based. To be noted: MCF7, 144 h. In short, it runs like this: as §1
Assay [6] addresses T2, Estrogen receptor. The assay is described as follows: Downregulation of human ERalpha in human MCF-7 cells after 24 hrs by in-cell Western immunoassay method. The assay is classed as cell-based. In short, it runs like this: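 MCF-7 cells at 3000 cells/well treated 24 h (3 μM screen or dose-response); formaldehyde-fixed, Triton-permeabilized, stained with rabbit HC-20 anti-ERα overnight at 4 °C, IR secondary plus Cell Tag 700 normalization; in-cell Western imaging, ERα relative to vehicle, average of at least three independent experiments.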

`NCCCNC(=O)/C=C/c1ccc(C(=C2C3CC4CC(C3)CC2C4)c2ccc(O)cc2)cc1`: the outcome (with MCF7 [1]; in assay [2]) was Active. Further, the outcome in the assay with MDA-MB-231 was inactive. The compound also came in with an RBA in assay [3] of 54%.
For orientation: Ki means a measure of affinity in units of concentration, obtained from inhibition or displacement. Read a low Ki as tighter binding. At Estrogen receptor [4], `NC(=O)/C=C/c1ccc(C(=C2C3CC4CC(C3)CC2C4)c2ccc(O)cc2)cc1` displayed a Ki of 0.27 nM. Moreover, the result (in assay [2]; in the assay on MDA-MB-231) was inactive. The same compound gave an RBA in assay [3] of 71%.
With `N#C/C=C/c1ccc(C(=C2C3CC4CC(C3)CC2C4)c2ccc(O)cc2)cc1`, on Estrogen receptor [4], the inhibition constant (Ki) was determined as 1.4 nM. Besides, the outcome with MCF7 [1] and in the assay with MDA-MB-231 was inactive. The outcome in assay [2] was Active. For the same compound, the RBA in assay [3] turned out to be 14%.
As usually defined, the IC50 is the concentration that gives 50% inhibition. On to `O=C(/C=C/c1ccc(C(=C2C3CC4CC(C3)CC2C4)c2ccc(O)cc2)cc1)NCCO`, for which the inhibition constant (Ki) on Estrogen receptor [4] was 0.18 nM. Also, the IC50 in the assay with MCF7 [5] came out at 2.4 nM; on Estrogen receptor [6] it was 5.6 nM. For the same compound, the Activity in the assay with MCF7 [1] stood at 24%. For the same compound, the outcome in assay [2] was Active. Also, in the assay with MDA-MB-231, the outcome was inactive. In addition, in assay [3], the RBA is 109%.
For the compound `NCCCCNC(=O)/C=C/c1ccc(C(=C2C3CC4CC(C3)CC2C4)c2ccc(O)cc2)cc1`, the outcome in assay [2] was Active. In the assay on MDA-MB-231, the result was inactive.
Consider `CCCCN(C)C(=O)/C=C/c1ccc(C(=C2C3CC4CC(C3)CC2C4)c2ccc(O)cc2)cc1`, for which the outcome (in the assay on MCF7 [1]; in assay [2]; in the assay on MDA-MB-231) was inactive. For the same compound, the RBA in assay [3] stood at 28%.
Turning to `CN(C)CCNC(=O)/C=C/c1ccc(C(=C2C3CC4CC(C3)CC2C4)c2ccc(O)cc2)cc1`, at Estrogen receptor [4], the Ki was 0.35 nM. Besides, in the assay on MDA-MB-231, the result was inactive. In assay [3], the RBA was 57%.
On to `CCCCOC(=O)/C=C/c1ccc(C(=C2C3CC4CC(C3)CC2C4)c2ccc(O)cc2)cc1`, for which the inhibition constant Ki on Estrogen receptor [4] amounted to 1.8 nM. For the same compound, the Activity with MCF7 [1] stood at 40%. The result in assay [2] was Active. Further, in the assay with MDA-MB-231, the outcome was inactive. In addition, the RBA in assay [3] is 11%.
In turn, `CC(C)CCCCCOC(=O)/C=C/c1ccc(C(=C2C3CC4CC(C3)CC2C4)c2ccc(O)cc2)cc1` yielded a Ki on Estrogen receptor [4] of 7.1 nM. For the same compound, in assay [2], the result was Active. In addition, the outcome with MDA-MB-231 was inactive. In assay [3], this compound displayed an RBA of 2.8%.
For the compound `O=C(/C=C/c1ccc(C(=C2C3CC4CC(C3)CC2C4)c2ccc(O)cc2)cc1)NCCCCCO`, the affinity at Estrogen receptor [4] corresponds to a Ki of 0.65 nM. Also, in the assay on MCF7 [1], the outcome was Active. Besides, the outcome with MDA-MB-231 was inactive. Also, in assay [3], the RBA amounted to 31%.
Turning to `CCOC(=O)/C=C/c1ccc(C(=C2C3CC4CC(C3)CC2C4)c2ccc(O)cc2)cc1`, affinity on Estrogen receptor [4] was put at a Ki of 3.3 nM. Also, the outcome (in assay [2]; in the assay with MDA-MB-231) was inactive. Also, the RBA in assay [3] is 13%.
`CCCCCC(=O)/C=C/c1ccc(C(=C2C3CC4CC(C3)CC2C4)c2ccc(O)cc2)cc1` gave a Ki on Estrogen receptor [4] of 1.7 nM. The result in the assay with MDA-MB-231 was inactive. The same compound had an RBA in assay [3] of 12%.
For `O=C(/C=C/c1ccc(C(=C2C3CC4CC(C3)CC2C4)c2ccc(O)cc2)cc1)NCC(F)(F)F`, the Ki on Estrogen receptor [4] stood at 1.33 nM. For the same compound, the result (in assay [2]; in the assay on MDA-MB-231) was inactive. The compound also yielded an RBA in assay [3] of 15%.
Turning to `CCCCCNC(=O)/C=C/c1ccc(C(=C2C3CC4CC(C3)CC2C4)c2ccc(O)cc2)cc1`, the Ki at Estrogen receptor [4] is 0.74 nM. In the assay on MCF7 [1], the outcome was Active. Further, the outcome in the assay on MDA-MB-231 was inactive. In assay [3], this compound gave an RBA of 27%.
`O=C(/C=C/c1ccc(C(=C2C3CC4CC(C3)CC2C4)c2ccc(O)cc2)cc1)N(CCO)CCO` showed a Ki at Estrogen receptor [4] of 0.13 nM. For the same compound, in the assay on MDA-MB-231, the result was inactive. The compound further came in with an RBA in assay [3] of 115%.
As for `CN(CCO)C(=O)/C=C/c1ccc(C(=C2C3CC4CC(C3)CC2C4)c2ccc(O)cc2)cc1`, the result in the assay with MDA-MB-231 was inactive.
Regarding `O=C(/C=C/c1ccc(C(=C2C3CC4CC(C3)CC2C4)c2ccc(O)cc2)cc1)OCCCO`, the result (in assay [2]; in the assay on MDA-MB-231) was inactive. This compound also yielded an RBA in assay [3] of 28%.
On to `CCC(=C(c1ccc(O)cc1)c1ccc(/C=C/C(=O)O)cc1)c1ccccc1`, for which, in the assay with MDA-MB-231, the outcome was inactive.
`CCCNC(=O)/C=C/c1ccc(C(=C2C3CC4CC(C3)CC2C4)c2ccc(O)cc2)cc1`: affinity on Estrogen receptor [4] was put at a Ki of 1.1 nM. The outcome with MCF7 [1] was Active. Further, the outcome with MDA-MB-231 was inactive. Besides, the RBA in assay [3] was determined as 18%.
On Estrogen receptor [4], `NCCNC(=O)/C=C/c1ccc(C(=C2C3CC4CC(C3)CC2C4)c2ccc(O)cc2)cc1` registered a Ki of 0.57 nM. Besides, the outcome (with MCF7 [1]; in assay [2]) was Active. Further, the outcome with MDA-MB-231 was inactive. The compound also had an RBA in assay [3] of 35%.
On to `CCCCNC(=O)/C=C/c1ccc(C(=C2C3CC4CC(C3)CC2C4)c2ccc(O)cc2)cc1`, for which the result (in the assay with MCF7 [1]; in assay [2]) was Active. Further, the result in the assay with MDA-MB-231 was inactive. Besides, in assay [3], the RBA is 28%.
Compound `CCCNS(=O)(=O)/C=C/c1ccc(C(=C2C3CC4CC(C3)CC2C4)c2ccc(O)cc2)cc1` showed a Ki at Estrogen receptor [4] of 0.38 nM. Besides, the result (in the assay with MCF7 [1]; in assay [2]) was Active. Moreover, in the assay with MDA-MB-231, the outcome was inactive. The compound also showed an RBA in assay [3] of 52%.
`O=C(/C=C/c1ccc(C(=C2C3CC4CC(C3)CC2C4)c2ccc(O)cc2)cc1)OCCO`: the result (in assay [2]; in the assay on MDA-MB-231) was inactive. Besides, the RBA in assay [3] came to 54%.
For the compound `COC(=O)/C=C/c1ccc(C(=C2C3CC4CC(C3)CC2C4)c2ccc(O)cc2)cc1`, the outcome (in assay [2]; in the assay with MDA-MB-231) was inactive. Further, the RBA in assay [3] is 46%.
`O=C(/C=C/c1ccc(C(=C2C3CC4CC(C3)CC2C4)c2ccc(O)cc2)cc1)OCCCCO` came in with a Ki at Estrogen receptor [4] of 0.45 nM. Also, in assay [2], the outcome was Active. Moreover, the result in the assay with MDA-MB-231 was inactive. In assay [3], this compound returned an RBA of 44%.
In turn, `O=C(/C=C/c1ccc(C(=C2C3CC4CC(C3)CC2C4)c2ccc(O)cc2)cc1)NCCCCO` came in with a Ki on Estrogen receptor [4] of 0.36 nM. Besides, in the assay with MCF7 [1], the outcome was Active. The outcome in the assay on MDA-MB-231 was inactive. In addition, the RBA in assay [3] was found to be 56%.
